Columns and labels:
[1] = target: T1, rat IDE (Rattus norvegicus, UniProt P35559); assay: Thermal melt; format: binding; settings: 100 µM compound; rat IDE 0.5 µM; 28 to 70 °C
T1 sequence (P35559 1-1019): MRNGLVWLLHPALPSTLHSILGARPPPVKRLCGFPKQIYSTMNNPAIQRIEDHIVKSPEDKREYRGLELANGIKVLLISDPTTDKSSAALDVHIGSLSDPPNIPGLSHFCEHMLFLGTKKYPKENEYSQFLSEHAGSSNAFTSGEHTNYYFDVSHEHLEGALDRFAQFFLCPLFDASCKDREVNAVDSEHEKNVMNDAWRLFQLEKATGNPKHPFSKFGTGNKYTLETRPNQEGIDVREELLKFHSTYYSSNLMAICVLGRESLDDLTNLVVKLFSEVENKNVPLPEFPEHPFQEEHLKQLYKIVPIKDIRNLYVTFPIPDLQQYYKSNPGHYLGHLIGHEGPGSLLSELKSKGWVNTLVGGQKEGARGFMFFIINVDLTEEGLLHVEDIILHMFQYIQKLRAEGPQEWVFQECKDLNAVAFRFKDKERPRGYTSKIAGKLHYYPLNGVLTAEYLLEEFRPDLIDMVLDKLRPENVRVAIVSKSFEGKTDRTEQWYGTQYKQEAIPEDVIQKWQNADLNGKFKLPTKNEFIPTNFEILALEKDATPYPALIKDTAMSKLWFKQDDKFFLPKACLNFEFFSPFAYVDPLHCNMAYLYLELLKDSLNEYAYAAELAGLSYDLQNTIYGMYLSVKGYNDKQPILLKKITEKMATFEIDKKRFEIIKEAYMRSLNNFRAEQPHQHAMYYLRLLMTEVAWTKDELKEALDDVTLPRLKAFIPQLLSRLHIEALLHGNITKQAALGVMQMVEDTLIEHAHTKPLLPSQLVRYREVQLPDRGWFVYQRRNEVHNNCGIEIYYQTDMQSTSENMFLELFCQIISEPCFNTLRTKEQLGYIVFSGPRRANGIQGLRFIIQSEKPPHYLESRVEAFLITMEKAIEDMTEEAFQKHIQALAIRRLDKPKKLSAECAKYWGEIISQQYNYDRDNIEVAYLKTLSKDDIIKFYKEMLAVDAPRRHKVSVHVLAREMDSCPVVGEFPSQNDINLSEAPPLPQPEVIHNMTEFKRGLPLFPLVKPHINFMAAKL
In short: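 Thermal shift: recombinant rat IDE (0.5 µM) with 5× SYPRO Orange in 0.1 M KPi pH 7.6, plus DMSO or compound (100 µM). Samples were held 60 min in the dark at room temperature under mineral oil, then heated 28–70 °C in 1–3 °C steps. Fluorescence was read at 465/590 nm. Tm came from a four-parameter variable-slope sigmoidal fit.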

[2] = target: T1, rat IDE; assay: ATP effect on rat IDE activity and activators; format: biochemical; settings: Tris/BSA, 1 mM ATP
In short: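 Rat IDE (87.7 nM) with 50 µM a-factor–based internally quenched fluorogenic substrate in 50 mM Tris pH 7.5 containing BSA and 1 mM ATP. Compounds were used at optimal levels taken from Tris/BSA dose-response curves. ATP titration (0–10 mM) was also run in 0.1 M KPi pH 7.6 or Tris/BSA. Activity is % of water- or DMSO-treated control, n = 4.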

SMILES	shift in thermal melting profile (Tm) of IDE [1]	activation over the ATP-only condition ([2]; compound 125 µM)	% activity relative to ATP-only condition ([2]; compound 500 µM)
O=S(=O)(O)c1cc(O)c2c(O)c(N=Nc3cccc4ccccc34)c(S(=O)(=O)O)cc2c1 [Compound 3]	substantial shift in the melting profile	approximately 25%	
Nc1nc(SCc2ccccc2Cl)cc(C(=O)O)n1 [Compound 5]			> 250%

From publication PMC5901702 (Journal of biomolecular screening, 2012)
